Consider 9 compounds from ChEMBL document CHEMBL3259538, “Identification of the stereochemical requirements in the 4-aryl-2-cycloalkylidenhydrazinylthiazole scaffold for the design of selective human monoamine oxidase B inhibitors” (Bioorg Med Chem, 2014).

Bounds are passed on as bounds.

In data set [1] the target is T1, Amine oxidase [flavin-containing] B (Homo sapiens, UniProt P27338).
T1 sequence (P27338 whole entry): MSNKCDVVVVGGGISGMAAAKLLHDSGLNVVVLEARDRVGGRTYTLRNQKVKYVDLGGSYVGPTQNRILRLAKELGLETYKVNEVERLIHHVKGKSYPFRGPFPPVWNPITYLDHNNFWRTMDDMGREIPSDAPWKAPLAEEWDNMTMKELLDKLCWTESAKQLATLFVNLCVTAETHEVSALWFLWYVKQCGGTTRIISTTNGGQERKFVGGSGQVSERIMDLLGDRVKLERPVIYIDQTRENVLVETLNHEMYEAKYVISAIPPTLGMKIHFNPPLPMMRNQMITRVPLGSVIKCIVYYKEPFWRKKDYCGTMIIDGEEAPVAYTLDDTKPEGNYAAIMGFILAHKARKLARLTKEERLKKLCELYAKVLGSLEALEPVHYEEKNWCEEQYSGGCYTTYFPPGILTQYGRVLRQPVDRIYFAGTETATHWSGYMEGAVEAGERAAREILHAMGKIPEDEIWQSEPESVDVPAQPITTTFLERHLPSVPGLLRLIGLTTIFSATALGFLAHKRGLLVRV
Briefly: biochemical. The class given is cell-based, BTI-TN-5B1-4.

For data set [2], the system named is BTI-TN-5B1-4. Briefly: Selectivity index, ratio of IC50 for human recombinant MAO-A expressed in baculovirus-infected BTI-TN-5B1-4 cell microsomes to IC50 for human recombinant MAO-B expressed in baculovirus-infected BTI-TN-5B1-4 cell microsomes.
Data set [3] has as its target T2, Amine oxidase [flavin-containing] A (Homo sapiens, UniProt P21397).
T2 sequence (P21397 whole entry): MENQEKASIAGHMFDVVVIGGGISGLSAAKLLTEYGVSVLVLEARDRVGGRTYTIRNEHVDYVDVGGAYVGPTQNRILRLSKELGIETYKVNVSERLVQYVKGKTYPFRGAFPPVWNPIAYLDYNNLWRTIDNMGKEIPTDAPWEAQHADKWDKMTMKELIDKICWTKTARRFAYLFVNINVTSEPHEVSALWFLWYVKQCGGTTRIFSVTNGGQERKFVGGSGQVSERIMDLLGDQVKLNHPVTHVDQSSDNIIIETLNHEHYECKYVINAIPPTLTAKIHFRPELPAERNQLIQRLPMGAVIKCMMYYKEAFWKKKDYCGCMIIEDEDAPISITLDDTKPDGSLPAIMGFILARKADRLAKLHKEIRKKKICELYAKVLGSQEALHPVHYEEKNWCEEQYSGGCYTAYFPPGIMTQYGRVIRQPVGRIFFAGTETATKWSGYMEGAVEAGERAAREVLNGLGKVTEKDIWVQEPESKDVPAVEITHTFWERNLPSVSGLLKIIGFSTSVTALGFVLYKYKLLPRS
In words: Inhibition of human recombinant MAO-A expressed in baculovirus-infected BTI-TN-5B1-4 cell microsomes assessed as decrease in H2O2 production using p-tyramine as substrate preincubated for 15 mins by Amplex Red reagent based fluorimetric method.

For data set [4], the target named is T1, Amine oxidase [flavin-containing] B. In words: Inhibition of human recombinant MAO-B expressed in baculovirus-infected BTI-TN-5B1-4 cell microsomes assessed as decrease in H2O2 production using p-tyramine as substrate at 1 mM preincubated for 15 mins by Amplex Red reagent based fluorimetric method. Conditions: bti-tn-5b1-4, 1000 µM; call rule not given here. In a few lines:
(§1)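 Microsomal enzyme in 0.05 M sodium phosphate, pH 7.4. The enzyme amount was adjusted so that controls oxidize 165 pmol p-tyramine/min. Drug and enzyme were preincubated for 15 min at 37 °C. Final 200 µM Amplex Red and 1 U/mL HRP were then added. Resorufin fluorescence (ex 545/em 590 nm) was read linearly over 15 min at 37 °C. Background without enzyme was subtracted, and drug interference was checked with Amplex Red alone.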

In data set [5] the target is T2, Amine oxidase [flavin-containing] A. In words: Inhibition of human recombinant MAO-A expressed in baculovirus-infected BTI-TN-5B1-4 cell microsomes assessed as decrease in H2O2 production using p-tyramine as substrate at 100 uM preincubated for 15 mins by Amplex Red reagent based fluorimetric method. As to conditions: bti-tn-5b1-4, 100 µM. In a few lines: as §1

For the compound `C[C@@H]1CC/C(=N/Nc2nc(-c3ccc(F)cc3F)cs2)C1`, the values for the IC50 in data set [1] and in data set [3] were 0.00291 µM and 13.8 µM, respectively. The Ratio IC50 in data set [2] amounted to 4740.

For the compound `O=C(NCCN1CCOCC1)c1ccc(Cl)cc1` [MOCLOBEMIDE], in data set [4], the “inhibition (INH)” value was “Not Active”.

As to `CC1CC/C(=N\Nc2nc(-c3ccc(F)cc3F)cs2)C1` (mixture of isomers), the half-maximal inhibitory concentration (IC50) (usually the midpoint of a concentration-inhibition curve) came to 0.00934 µM in data set [1] and 16.9 µM in data set [3]. Besides, the Ratio IC50 in data set [2] amounted to 1810.

Consider `CC1CCC/C1=N\Nc1nc(-c2ccc([N+](=O)[O-])cc2)cs1` (mixture of isomers), for which the concentration for half-maximal inhibition (IC50) in data set [1] amounted to 0.00831 µM; in data set [3], 19.2 µM. The Ratio IC50 in data set [2] was 2310.

`O=C1Nc2ccccc2C1=O` [ISATIN]: in data set [5], the “inhibition (INH)” value is recorded as “Not Active”.

Consider `C[C@@H]1CC/C(=N\Nc2nc(-c3ccc(F)cc3F)cs2)C1`, for which the half-inhibitory concentration (IC50) in data set [1] stood at 0.00506 µM; in data set [3] it was 13.1 µM. Further, the Ratio IC50 in data set [2] came out at 2580.

For `CC1CC/C(=N\Nc2nc(-c3ccc(C#N)cc3)cs2)C1` (mixture of isomers), the values for the IC50 in data set [1] and in data set [3] were 0.227 µM and 11.1 µM, respectively. The Ratio IC50 in data set [2] was 49.

For the compound `CC1CC/C(=N\Nc2nc(-c3ccc([N+](=O)[O-])cc3)cs2)C1` (mixture of isomers), the “inhibition (INH)” value in data set [5] is reported as “Not Active”. The same compound had an IC50 in data set [1] of 0.376 µM. For the same compound, the Ratio IC50 in data set [2] is more than 266.

As for `C[C@@H]1CCC(=NNc2nc(-c3ccc(F)cc3F)cs2)C1`, the half-inhibitory concentration (IC50) in data set [1] amounted to 0.00532 µM; in data set [3], 15.5 µM. The Ratio IC50 in data set [2] was 2920.
